# Source: PubChem (The Scripps Research Institute Molecular Screening Center)
# A selection: hits, their analogues and other compounds. The true share with any hit is near 1.9%.
# PP1 inh – counter-screen for PP5 inhibitors: inhibitors of human PP1-alpha; purified PP1alpha, OMFP fluorescence; inhibition, % at 6.7 µM; 320,000 tested, 0.9% active; AID 2235; P62136;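 active = inhibition above the mean inhibition of all tested compounds plus 3 SD, computed separately for each screening campaign, cut at about 15% in these data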
# Target sequence (P62136 whole entry, looked up): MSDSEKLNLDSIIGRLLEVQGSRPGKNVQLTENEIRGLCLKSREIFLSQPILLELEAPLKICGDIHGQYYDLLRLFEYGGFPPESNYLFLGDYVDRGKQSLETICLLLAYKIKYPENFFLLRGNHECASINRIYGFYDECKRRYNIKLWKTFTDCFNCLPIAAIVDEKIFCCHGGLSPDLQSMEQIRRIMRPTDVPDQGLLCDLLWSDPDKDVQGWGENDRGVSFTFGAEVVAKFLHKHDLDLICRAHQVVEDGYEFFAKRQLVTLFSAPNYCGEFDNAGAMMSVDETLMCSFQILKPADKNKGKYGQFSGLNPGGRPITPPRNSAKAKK
# HCV core dimer – HCV core protein dimerization inhibition | TR-FRET GST/Flag-core106 dimerization, 1536-well | AID 1899 | 300,000 tested, 0.33% active | inhibition, % at 5 µM;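 active = inhibition above the mean of all tested compounds plus 3 SD, set per screening campaign, cut at about 45% in these data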
#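 assay system = GST-tagged and Flag-tagged HCV core protein residues 1-106 | controls = unlabelled core106 and no-GST-core106 wells | incubation = compound-protein-antibody incubation 4 h at 22.5 °C | probe or stimulus = Eu donor and XL665 acceptor anti-tag antibodies | read-out = % inhibition based on acceptor/donor emission ratio | signal = TR-FRET 671 and 617 nm emission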
# EBNA-1 inh – blocks EBNA-1 binding to DNA; EBNA-1 DNA binding, fluorescence polarization; inhibition, % at 14.8 µM; 300,000 tested, 0.34% active; AID 1950; in the data active = inhibition above about 28%
# ZTA counter – blocks Epstein-Barr virus ZTA, an EBNA-1 counter-screen; ZTA-DNA binding, fluorescence polarization; inhibition, % at 11 µM; 320,000 tested, 0.15% active; AID 2234; in the data active = inhibition above about 33%
# NS3 helicase inh – HCV NS3 helicase inhibition; NS3 helicase DNA unwinding, Cy5 molecular beacon fluorescence; inhibition, % at 10.9 µM; 290,000 tested, 0.56% active;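 active = inhibition above the mean of all tested compounds plus 3 SD, set per campaign, cut at about 35% in these data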;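 also: 0% = DMSO wells and 100% = thioflavine S control wells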
#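 Material: hepatitis C virus NS3 helicase domain fragment enzyme; measured by: Cy5 fluorescence, 0 and 60 min reads; control set: DMSO and thioflavine S; incubation: 60 min unwinding reaction at 25 °C after ATP addition; read-out basis: % inhibition from 60/0 min fluorescence ratio, DMSO 0%, thioflavine S 100%; repeats: singlicate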
# PP1 confirm – human PP1 phosphatase inhibition, confirmation; shares compounds with PP1 inh; purified PP1alpha, OMFP substrate fluorescence; inhibition, % at 6.7 µM; 1,900 tested, 52% active;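 active = mean PP1 inhibition above a set limit taken from the earlier primary screen, cut at about 15% in these data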
# PP5 counter – inhibits human PP5 phosphatase in PP1 counter-screen. shares compounds with PP1 inh. purified PP5c, OMFP fluorescence. inhibition, % at 6.7 µM. 1,900 tested, 4% active;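 active = mean PP5 inhibition over triplicate wells above about 9.5% taken from the earlier PP1 screen, limit read from the data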
# * = called active by the depositor; · = no result given.
SMILES,PP1 inh,HCV core dimer,EBNA-1 inh,ZTA counter,NS3 helicase inh,PP1 confirm,PP5 counter
CCOc1ccc(-c2cc(C(=O)NCCCn3ccnc3)c3ccccc3n2)cc1,3.1,2.1,-4.6,-3.8,-28.2,·,·
O=C(Nc1nnc(C2CC2)s1)c1ccc(Cl)c(S(=O)(=O)N2CCc3ccccc3C2)c1,20.5*,-2.4,-2.7,-4.4,6.4,21.3*,-2.5
COc1cccc(-n2c(SCC(=O)Nc3ccc4c(c3)CCC4)nc3ccccc3c2=O)c1,18.9*,6.7,4.0,-7.8,-1.6,3.7,1.2
Cc1ccc(S(=O)(=O)N2[C@@H](c3ccccc3)C(C(=O)O)=CC[C@H]2c2cccc(Cl)c2)cc1,5.6,6.2,0.9,8.3,·,·,·
COc1ccc([C@H]2CC(=O)C=C(c3cccc(C(C)C)c3)C2)cc1,2.1,·,·,-3.8,·,·,·
Cc1cc(Cl)n2c(nc3cc(F)c(F)cc32)c1C#N,·,·,·,·,5.8,·,·
Cc1ccc(NC(=O)CSc2ncccn2)cc1S(=O)(=O)N1CCCCC1,-3.3,1.8,6.3,15.5,·,·,·
Cc1cccc(NC(=O)CCC(=O)c2cccs2)n1,0.0,-4.2,1.5,-7.5,·,·,·
CC(=O)Nc1ccc2c(c1)nc(CCNC(=O)c1ccco1)n2C,1.7,-5.4,-11.8,-3.7,-3.8,·,·
COc1ccc([N+](=O)[O-])cc1NC(=O)c1ccc(Br)s1,17.7*,3.5,-5.5,1.8,14.9,21.1*,-6.2
O=P(O)(O)CP(=O)(O)O,25.3*,7.1,-0.5,-7.8,-2.7,37.9*,5.0
CCOc1ccc(NC(=O)CN(C)C(=O)Cn2c(=O)oc3ccccc32)cc1OCC,41.2*,0.5,-1.9,-3.7,·,-4.1,-5.9
COC(=O)c1ccc(/C=C/c2ccc3cccc(OC(C)=O)c3n2)cc1,20.3*,-3.6,1.3,-3.6,-17.0,20.9*,-3.6
O=C1CC(=C2c3ccccc3-c3ccccc32)C(=O)N1CCCCN1CCN(c2ccccc2)CC1,25.7*,10.2,4.9,-6.2,-38.0,27.8*,-2.7
COc1ccc(OC)c(NC(=O)Cc2ccc(NC3=NC4CS(=O)(=O)CC4S3)cc2)c1 (stereo not given),-4.8,0.5,-13.5,13.6,-0.3,·,·
CCc1ccc(N2CSC3=C(C#N)C(c4cccs4)CC(=O)N3C2)cc1 (stereo not given),7.4,13.1,6.2,5.0,27.2,·,·
Cc1ccc(Nc2c(-c3ccccn3)nc3cc(C)ccn23)cc1,40.3*,-3.2,-8.8,7.5,-45.1,42.3*,2.8
N#C/C(=C/c1ccc(Sc2nc3ccccc3[nH]2)o1)c1ccccc1F,36.8*,-3.0,-5.8,7.5,-4.2,3.5,-0.2
Cc1ccccc1C(=O)Nc1nnc(CC(=O)N/N=C/c2ccco2)s1,-4.6,-2.9,2.6,3.0,30.4,·,·
O=C(C[n+]1cc(-c2ccc(F)cc2)n2c1CCC2)Nc1nc(-c2ccc(F)cc2)cs1,13.4,-4.6,2.1,-10.6,-63.0,·,·
COc1cccc(NC(=S)NCc2ccc3c(c2)cc(C)n3C)c1,·,·,·,·,-66.5,·,·
N#Cc1ccccc1NC(=O)COC(=O)/C=C/c1cn(-c2ccccc2)nc1-c1ccc(Cl)cc1,·,·,·,·,12.1,·,·
Cc1cc(CN(C)C(=O)c2ccc3nc(Cc4ccccc4F)oc3c2)on1,-1.7,-1.6,10.9,11.9,-6.2,·,·
N=C1C(c2nc3ccccc3s2)=C(O)CN1NC(=O)c1ccccc1[N+](=O)[O-],21.4*,15.0,5.1,-1.0,7.8,25.3*,3.8
CCOC(=O)Cc1cc(=O)n2[nH]c(-c3ccc(C)cc3)cc2n1,18.2*,19.4,0.6,12.8,20.1,10.3,1.1
Cn1cccc1-c1cc(C(=O)N/N=C/c2cc(Br)ccc2O)[nH]n1,21.1*,-1.6,-0.2,-3.5,-1.8,22.5*,-3.7
